Compound activity (PubChem)
Sampled rows, rich in hits. Any-hit rate of the full collection: about 1.2%.
Tb hexokinase: T. brucei hexokinase 1 inhibition | actives 0.11% (n = 220,000) | inhibition, % at 10 µM | recombinant TbHK1, G6PDH-coupled NADH A340;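 active = inhibition of 50% or more in the single-dose primary screen; inactive = inhibition below 50%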
HKDC1 inhibitor: HKDC1 (human) hexokinase inhibition. Q2TB90. recombinant HKDC1, G6PDH/diaphorase resazurin coupled fluorescence. inhibition, % at 20 µM. actives 0.16% (n = 340,000). AID 493160;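 active = inhibition above about 35% when tested at 20 µM, limit read from the data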;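 note: plate controls were DMSO wells with enzyme for no effect and DMSO wells lacking enzyme for full effect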
Target sequence (Q2TB90 whole entry, looked up): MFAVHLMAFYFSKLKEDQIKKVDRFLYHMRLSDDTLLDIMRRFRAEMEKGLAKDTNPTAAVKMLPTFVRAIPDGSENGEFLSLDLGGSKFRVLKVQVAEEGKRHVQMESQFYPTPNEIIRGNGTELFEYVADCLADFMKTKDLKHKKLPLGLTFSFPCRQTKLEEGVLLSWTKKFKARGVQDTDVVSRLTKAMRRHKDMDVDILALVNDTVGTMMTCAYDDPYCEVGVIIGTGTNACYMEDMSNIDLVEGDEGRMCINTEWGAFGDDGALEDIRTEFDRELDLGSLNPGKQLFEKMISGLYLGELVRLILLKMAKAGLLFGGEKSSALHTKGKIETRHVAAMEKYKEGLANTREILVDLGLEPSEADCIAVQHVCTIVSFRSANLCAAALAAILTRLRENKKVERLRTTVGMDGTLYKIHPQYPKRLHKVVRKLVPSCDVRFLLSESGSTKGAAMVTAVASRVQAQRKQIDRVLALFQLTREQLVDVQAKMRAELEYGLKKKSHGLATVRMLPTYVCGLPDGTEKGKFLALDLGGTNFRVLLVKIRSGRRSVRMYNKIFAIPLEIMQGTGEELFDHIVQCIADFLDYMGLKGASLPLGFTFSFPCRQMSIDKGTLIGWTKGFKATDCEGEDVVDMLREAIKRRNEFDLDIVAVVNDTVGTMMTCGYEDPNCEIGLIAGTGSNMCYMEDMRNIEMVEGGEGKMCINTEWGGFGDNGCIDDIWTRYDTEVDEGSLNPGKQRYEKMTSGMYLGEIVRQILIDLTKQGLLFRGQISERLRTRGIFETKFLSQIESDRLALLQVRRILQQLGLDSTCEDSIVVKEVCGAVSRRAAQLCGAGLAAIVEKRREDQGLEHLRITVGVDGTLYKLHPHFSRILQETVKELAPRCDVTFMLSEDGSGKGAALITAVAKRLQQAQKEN
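Material: recombinant HKDC1 hexokinase; Amount: HKDC1 at 5 µg/mL; Medium: Tris pH 8.0 buffer with MgCl2, Tween-20, BSA, BME; Schedule: 90 min reaction incubation at room temperature, dark; Technique: coupled resazurin fluorescence, excitation 525 nm, emission 613 nm.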
Dynein transport: dynein cargo transport inhibition | 3617.4 mouse cells, GR-EGFP nuclear translocation imaging; test concentration mostly 20 µM; stimulated with dexamethasone, 1 µM; stronger effect = lower value | z-score, hits read low | actives 0.47% (n = 220,000) | AID 1381;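 active = plate z-score of nuclear minus cytoplasmic receptor signal below a set negative limit, without overly bright fluorescence or cell loss, cut at about -3.5 in these data, passing the limit was not always enough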;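 note: z-score of nuclear minus cytoplasmic ring GR-EGFP intensity difference per well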
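Buffer or medium: tet-free medium with charcoal-stripped serum / Also added: dexamethasone agonist, 1.0 µM final, for 30 min / Timing: induction 48 h, compound 1 h, agonist 30 min / Measured by: high-content fluorescence imaging after fixation / Read-out: nuclear-to-cytoplasmic GR-EGFP distribution per well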
HSV replic up: increases HSV replication in cells; HSV replication augmentation in cells, fold increase; maximum fold increase; actives 0.005% (n = 220,000); AID 1956; in the data active = maximum fold increase above about 1.5; inconclusive = no clear call, values can overlap the other calls; tested in PC3 cells
PERK inhibitor: blocks human PERK kinase; CHO PERK-DD fusion, SEAP luminescence translation reporter; inhibition, % at 5.6 µM; actives 0.17% (n = 220,000); AID 1416;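 active = inhibition above the mean inhibition of all tested compounds plus 3 SD, set separately per screening campaign, cut at about 2.9% in these data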;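 note: PERK kinase domain activated by AP20187 dimerizer at 100 nM; 0% = DMSO with dimerizer and 100% = rapamycin at 8.4 µM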
Autophagy mod: modulators of autophagy. MEF GFP-LC3 puncta imaging; test concentration mostly 10 µM. calls only at 10 µM (by protocol). actives 0.98% (n = 190,000). AID 463193;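 active = percentage of spot-positive cells more than 3 SD above its plate mean, without a fluorescence outlier flag or 80% toxicity; inconclusive = no clear call, values can overlap the other calls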;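 note: spot-positive cell cutoff set from DMSO-treated cells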
HKDC1 act conf: HKDC1 (human) activation, single-dose confirmed; inhibition, % at 20 µM; recombinant HKDC1, G6PDH/diaphorase resazurin fluorescence; stronger effect = lower value; actives 14% (n = 740); shares compounds with HKDC1 inhibitor;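 active = inhibition at or below a set negative limit, negative inhibition meaning the enzyme was activated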
An asterisk follows results filed as active; i = inactive; u = inconclusive; x = no result shown; + = active, no number; ! = not active in a repeat.

SMILES	Tb hexokinase	HKDC1 inhibitor	Dynein transport	HSV replic up	PERK inhibitor	Autophagy mod	HKDC1 act conf
CCN(CC)c1ccc2c(c1)oc(=O)c1c(Cl)cc(=O)oc12	3.4	48.6*	0.0907	i	-0.5	i	47.7
O=C(CSc1nnc(-c2ccncc2)o1)Nc1ccc(F)c(F)c1	x	-0.9	x	x	x	x	x
CN(C)CCOc1ncnc2c1oc1ccccc12	-1.8	-9.8	-0.804	i	0.0	i	x
O=S(=O)(Nc1ccc(O)c2ccccc12)c1ccc(F)cc1	x	43.0*	x	x	x	x	6.5
O=C1c2ccccc2-c2onc3ccc(Oc4ccccc4)c1c23	-4.2	34.4	-0.897	x	0.1	+	28.2
O=C1/C(=C/Nc2cccc([N+](=O)[O-])c2)CCc2ccccc21	24.0	40.7*	-0.779	i	-0.2	i	5.3
CCOC(=O)C1=C(Cc2ccc(Cl)cc2)C(=O)c2ccccc2C1=O	-4.3	60.1*	-2.47	x	-0.7	i	39.3
Cc1ccc2c(c1)Oc1ccc([N+](=O)[O-])cc1C(=O)N2	-1.0	-6.2	0.859	i	0.1	i	x
O=C(N/N=C/c1ccc(O)cc1O)/C(=C/c1ccccc1)CCO	-36.2	-40.1	-0.225	i	0.3	i	-18.8
O=S(=O)(c1cccc(COc2ccc(Cl)cc2Cl)c1)N1CCOCC1	x	38.6*	x	x	x	x	-37.1
O=C(COc1ccccc1/C=C\c1[nH]c(=O)[nH]c(=O)c1[N+](=O)[O-])Nc1ccccc1	-13.1	39.6*	-0.698	i	0.6	i	8.6
COC(=O)c1ccccc1NC1=C/C(=N\S(=O)(=O)c2ccc(C(=O)O)cc2)c2ccccc2C1=O	x	82.0*	x	x	x	x	86.0
O=c1[nH]c2ccc(NC(=S)Nc3ccc(F)cc3)cc2[nH]1	-7.8	0.9	0.153	i	0.9	x	x
Cc1ccccc1OCc1nc(-c2ccc(NC(=O)c3ccco3)cc2)no1	8.6	0.3	0.871	i	-0.6	i	x
Fc1cnc(N/N=C/c2ccc(-c3ccc(Br)cc3)o2)nc1N1CCOCC1	-31.4	-1.9	-0.141	i	-2.5	x	x
CC(=O)Nc1ccc2cc3ccc(NC(C)=O)cc3nc2c1	-14.4	42.5*	1.71	u	1.1	x	19.8
CCOC(=O)C1=C(C)N=c2s/c(=C\c3ccc(C(=O)O)cc3)c(=O)n2C1c1ccc(F)cc1 (configuration not stated)	x	3.9	x	x	x	x	x
COC(=O)c1ccccc1NC1=C/C(=N\S(=O)(=O)c2cccs2)c2ccccc2C1=O	-22.5	39.2*!	2.45	i	-0.3	i	38.6
O=C(CS(=O)c1ccccc1[N+](=O)[O-])Oc1ccc(Br)cc1 (configuration not stated)	1.2	-3.9	-0.146	i	-0.1	i	x
Cc1ccccc1C(=O)c1cccn1CC(=O)NCCCN1CCCCC1	x	4.1	x	x	x	x	x
O=C1C=CC2(C=C1)O[C@H](Cc1ccccc1)[C@@H](Cc1ccccc1)O2	x	38.3*	x	x	x	x	3.1
O=C(O)c1cc(O)c2c(c1)C(=O)c1cccc(O)c1C2=O	11.1	40.2*	0.714	i	2.3	i	-2.0
COc1ccccc1NC(=O)C(C)Sc1nnc2ccccn12 (configuration not stated)	x	-3.8	x	x	x	x	x
Cc1ccc(S(=O)(=O)Nc2c(O)ccc3ccccc23)cc1	x	38.1*	x	x	x	x	35.5
C[c-]1[c-](C)[c-](C)[c-](C)[c-]1C.[Fe].c1cc2nccc(N3CCCC3)[c-]2c1 (configuration not stated)	-26.3	48.5*!	0.524	i	x	x	-2.4
SMILES	Tb hexokinase	HKDC1 inhibitor	Dynein transport	HSV replic up	PERK inhibitor	Autophagy mod	HKDC1 act conf
CC(=O)N(C1=C(Cl)C(=O)c2ccccc2C1=O)C1CCCCC1	10.6	58.0*	-6.01*	u	-0.9	x	78.2
O=C(O)Cn1cc(/C=c2/sc3nc4ccccc4n3c2=O)c2ccccc21	33.9	6.3	1.72	i	1.9	i	x
CC(=O)N1c2ccc(Cl)cc2C2C=CCC2C1c1cccc2ccccc12 (configuration not stated)	27.1	42.5*	-0.426	i	0.1	i	3.1
N#Cc1cc2c(nc1SCC(=O)Nc1sc3c(c1C#N)CCC3)CCC2	-0.5	1.2	0.589	i	0.2	i	x
CN(C(=O)c1cccc(NC(=O)Cc2cccc(NC(=O)C3CCCN(C(=O)C4CCCCC4)C3)c2)c1)C1CCC1 (configuration not stated)	x	-0.9	x	x	x	x	x
CCC1C/C(=C\c2cccnc2)C(=O)/C(=C/c2cccnc2)C1 (configuration not stated)	-19.6	35.2*	-3.49	i	-1.2	i	33.0
CC(=NNC(=S)N1CC2CCC(CC2)C1)c1ccncn1	x	-54.1	x	x	x	x	-61.4*
COc1ccc2c(c1)CCc1c(C(=O)N3CCCc4ccccc43)noc1-2	4.5	38.0*	-0.582	i	0.0	i	-25.6
NC(=O)COC(=O)CC12CC3CC(CC(Br)(C3)C1)C2	-2.4	8.8	-0.561	i	1.0	i	x
CC(=O)c1cccc(OCC(=O)N(CCC2=CCCCC2)c2c(N)n(Cc3ccccc3)c(=O)[nH]c2=O)c1	x	-9.0	x	x	x	x	x
CCOc1cc(C2NC(=O)NC(C)=C2C(=O)OCC2CCCCC2)ccc1O (configuration not stated)	x	1.6	x	x	x	x	x
Cc1ccc(C)c(S(=O)(=O)Nc2cc(SCC(=O)O)c(O)c3ccccc23)c1	30.6	63.4*	-0.497	i	-0.3	i	55.2
CCOc1ccc(S(=O)(=O)N2CCCCC2)cc1NC(=O)CN1C(=O)NC(C)(C2CC2)C1=O (configuration not stated)	x	4.0	x	x	x	x	x
C[C@H](CO)N1C[C@H](C)[C@@H](CN(C)S(=O)(=O)c2cccs2)Oc2c(NC(=O)NC3CCCCC3)cccc2C1=O	x	-1.1	x	x	x	x	x
CC(NNC(=S)N1CCN(c2ccccn2)CC1)c1nccc2ccccc12 (configuration not stated)	x	-41.9	x	x	x	x	-74.7*
O=C1C(=Cc2ccc(Br)o2)C(=O)c2ccccc21	11.4	35.5*	-2.73	i	0.5	i	35.6
O=c1c2ccccc2nc2n1CCC2	-3.5	82.1*	-0.324	i	1.6	i	67.1
COc1ccc(OC)c(C2=Nn3c(nnc3-c3cc(OC)c(OC)c(OC)c3)SC2)c1	-10.5	-1.0	-0.336	i	-1.1	i	x
Cc1ccc[n+](CC(=O)c2ccc(Br)cc2)c1C	x	1.7	x	x	x	x	x
Cn1c(SSc2ccc(-c3cccnc3)n2C)ccc1-c1cccnc1	x	-341.5	x	x	x	x	-247.7*
O=S(=O)(Nc1ccccc1Cl)c1ccc(F)cc1	-3.3	-6.5	-0.978	i	1.0	i	x
CCOC(=O)c1c(NC(=O)CSc2nnnn2-c2ccc(OC)cc2)sc(C)c1C	21.4	-48.5	1.81	i	1.0	i	-42.3*
C=CCOc1ccc(C2N3CC4(CC)CN2CC(CC)(C3)C4=O)cc1 (configuration not stated)	8.0	4.0	-0.193	i	-0.4	i	x
CCOc1ccc(NC(=O)CN(C)Cc2ccc3c(c2)OCO3)cc1S(=O)(=O)N1CCCC1	x	-4.9	x	x	x	x	x
CC(C)N(Cc1ccccc1)C(=O)COc1ccccc1	x	3.1	x	x	x	x	x
CCCc1cc(C(=O)N2CCCC(Nc3ccc(C)c(C)c3)C2)n(C)n1 (configuration not stated)	x	-2.4	x	x	x	x	x
O=C(O)COc1ccccc1C=NNc1ccc([N+](=O)[O-])cc1S(=O)(=O)Nc1ccc(Cl)cc1	x	2.5	x	x	x	x	x
O=C(Nc1ccc(Nc2ccncc2)cc1)c1ccc(Nc2ccnc3ccc([N+](=O)[O-])cc23)cc1	-35.1	43.7*	-0.798	i	-0.4	x	-7.2
